Laboratory results as given in ChEMBL document CHEMBL1138683 (J Med Chem, 2004).

Legend:
[1] = system: Mus musculus; test: Quantitative Anticonvulsant activity administered intraperitoneally to mouse for protective index in maximal electro shock test;TD50/ED50; assay type: functional
In short: (§1)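 Mice dosed intraperitoneally with compound dissolved or suspended in 0.5% methylcellulose (0.01 mL per gram body weight). […] Protective index calculated as TD50/ED50 for each seizure test.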

[2] = system: Rattus norvegicus; test: Anticonvulsant activity after oral administration of 100 mg/kg dose after 1 hr in rats; + means 25% of the animals protected; assay type: functional, organism-based; design: dose 100 mg/kg
In short: (§2)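 Oral dosing of rats at a single dose, compound dissolved or suspended in 0.5% methylcellulose. Protection in the MES or scMet test checked 15 min, 30 min, 1 h, 2 h and 4 h after dosing. Scored as 25/50/75/100% of animals protected (+ to ++++), – for none.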

[3] = Anti convulsant activity administered intra peritoneally to mouse for toxicity at 4 hr with dose of 300 mg/kg; 1/2= No of animals exhibiting toxicity /No of animals tested; assay type: organism-based; design: dose 300 mg/kg; conditions: in vivo, ip
[4] = Anti convulsant activity administered intra peritoneally to mouse for toxicity at 4 hr with dose of 30 mg/kg; 0/2= No of animals exhibiting toxicity /No of animals tested; assay type: organism-based; design: dose 30 mg/kg; conditions: in vivo, ip
[5] = system: Mus musculus; test: Anti convulsant activity administered intra peritoneally to mouse at maximal electroshock test at 4 hr after the drug administered with dose of 30 mg/kg; 0/1= No of animals protected /No of animals tested; assay type: functional
[6] = system: Rattus norvegicus; test: Anticonvulsant activity after oral administration of 50 mg/kg dose after 15 min in rats; ++++means 100% of the animals protected; assay type: functional, organism-based; design: dose 50 mg/kg; in short: as §2
[7] = system: Mus musculus; test: Quantitative Anticonvulsant activity administered intraperitoneally to mouse for subcutaneous metrazol test; assay type: functional; in short: as §1
[8] = system: Mus musculus; test: Anti convulsant activity administered intra peritoneally to mouse for subcutaneous metrazol test at 4 hr after the drug administered with dose of 30 mg/kg; 0/1= No of animals protected /No of animals tested; assay type: functional; conditions: route intraperitoneal
[9] = system: Rattus norvegicus; test: Quantitative Anticonvulsant activity administered orally to rat at maximal electro shock test; the interval in parenthesis stands for 95% confidence interval; assay type: functional; conditions: po
In short: (§3)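 Oral dosing in rats with compound dissolved or suspended in 0.5% methylcellulose (0.04 mL per 10 g body weight). […] Protective index taken as TD50/ED50 for each test.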

[10] = system: Rattus norvegicus; test: Quantitative Anticonvulsant activity administered orally to rat for protective index in maximal electro shock test;TD50/ED50; assay type: functional; in short: as §3
[11] = system: Mus musculus; test: Anti convulsant activity administered intra peritoneally to mouse for subcutaneous metrazol test at 0.5 hr with dose of 300 mg/kg; 1/1= No of animals protected /No of animals tested; assay type: functional
[12] = system: Rattus norvegicus; test: Anticonvulsant activity after oral administration of 30 mg/kg dose after 30 min in rats; ++ means 50% animals protected; assay type: functional, organism-based; design: dose 30 mg/kg; in short: as §2
[13] = system: Mus musculus; test: Anti convulsant activity administered intra peritoneally to mouse at maximal electroshock test at 4 hr after the drug administered with dose of 100 mg/kg; 0/3= No of animals protected /No of animals tested; assay type: functional
[14] = system: Mus musculus; test: Anti convulsant activity administered intra peritoneally to mouse at maximal electroshock test at 0.5 hr after the drug administered with dose of 300 mg/kg; 1/1= No of animals protected /No of animals tested; assay type: functional
[15] = system: Rattus norvegicus; test: Quantitative Anticonvulsant activity administered orally to rat for protective index in subcutaneous metrazol test; assay type: functional; in short: as §3
[16] = system: Mus musculus; test: Anti convulsant activity administered intra peritoneally to mouse for subcutaneous metrazol test at 4 hr after the drug administered with dose of 100 mg/kg; 0/1= No of animals protected /No of animals tested; assay type: functional
[17] = Anti convulsant activity administered intra peritoneally to mouse for toxicity at 0.5 hr with dose of 300 mg/kg; 4/4= No of animals exhibiting toxicity /No of animals tested; assay type: organism-based; design: dose 300 mg/kg; conditions: in vivo, ip
[18] = system: Mus musculus; test: Anti convulsant activity administered intra peritoneally to mouse for subcutaneous metrazol test at 4 hr with dose of 300 mg/kg; 1/1= No of animals protected /No of animals tested; assay type: functional
[19] = Anti convulsant activity administered intra peritoneally to mouse for toxicity at 0.5 hr with dose of 30 mg/kg; 0/4= No of animals exhibiting toxicity /No of animals tested; assay type: organism-based; design: dose 30 mg/kg; conditions: in vivo, ip
[20] = system: Mus musculus; test: Anti convulsant activity administered intra peritoneally to mouse for toxicity at 4 hr with dose of 30 mg/kg; 2/3= No of animals exhibiting toxicity /No of animals tested; assay type: functional
[21] = Quantitative Anticonvulsant activity administered intraperitoneally to mouse for toxicity; conditions: in vivo, ip; in short: as §1
[22] = system: Rattus norvegicus; test: Anticonvulsant activity after oral administration of 50 mg/kg dose after 30 min in rats; +++ means 75% of the animals protected; assay type: functional, organism-based; design: dose 50 mg/kg
In short: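 Rats dosed orally with compound dissolved or suspended in 0.5% methylcellulose (0.04 mL per 10 g body weight). Anticonvulsant protection (MES or scMet) and toxicity scored at 15 min, 30 min, 1 h, 2 h and 4 h after dosing. Graded in steps of 25% of animals protected or showing toxicity.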

[23] = system: Mus musculus; test: Quantitative Anticonvulsant activity administered intraperitoneally to mouse for protective index in subcutaneous metrazol test; assay type: functional; in short: as §1
[24] = system: Rattus norvegicus; test: Quantitative Anticonvulsant activity administered orally to rat for subcutaneous metrazol test; assay type: functional; in short: as §3
[25] = system: Mus musculus; test: Anti convulsant activity administered intra peritoneally to mouse for subcutaneous metrazol test at 0.5 hr with dose of 30 mg/kg; 0/1= No of animals protected /No of animals tested; assay type: functional
[26] = system: Rattus norvegicus; test: Anticonvulsant activity after oral administration of 30 mg/kg dose after 1 hr in rats; ++means 50% animals protected; assay type: functional, organism-based; design: dose 30 mg/kg; in short: as §2
[27] = system: Mus musculus; test: Anti convulsant activity administered intra peritoneally to mouse at maximal electroshock test at 0.5 h after the drug administered with dose of 30 mg/kg; 0/1= No of animals protected /No of animals tested; assay type: functional
[28] = Anti convulsant activity administered intra peritoneally to mouse for toxicity at 4 hr with dose of 100 mg/kg; 0/4= No of animals exhibiting toxicity /No of animals tested; assay type: organism-based; design: dose 100 mg/kg; conditions: in vivo, ip
[29] = system: Rattus norvegicus; test: Quantitative Anticonvulsant activity administered orally to rat for toxicity; assay type: functional; conditions: po; in short: as §3
[30] = Anti convulsant activity administered intra peritoneally to mouse for toxicity at 0.5 hr with dose of 100 mg/kg; 0/8= No of animals exhibiting toxicity /No of animals tested; assay type: organism-based; design: dose 100 mg/kg; conditions: in vivo, ip
[31] = system: Mus musculus; test: Anti convulsant activity administered intra peritoneally to mouse at maximal electroshock test at 4 hr after the drug administered with dose of 300 mg/kg; 0/1= No of animals protected /No of animals tested; assay type: functional
[32] = system: Mus musculus; test: Anti convulsant activity administered intra peritoneally to mouse for toxicity at 4 hr with dose of 30 mg/kg; 1/3= No of animals exhibiting toxicity /No of animals tested; assay type: functional
[33] = Anti convulsant activity administered intra peritoneally to mouse for toxicity at 0.5 hr with dose of 100 mg/kg; 7/8= No of animals exhibiting toxicity /No of animals tested; assay type: organism-based; design: dose 100 mg/kg; conditions: in vivo, ip
[34] = Anti convulsant activity administered intra peritoneally to mouse for toxicity at 4 hr with dose of 100 mg/kg; 4/4= No of animals exhibiting toxicity /No of animals tested; assay type: organism-based; design: dose 100 mg/kg; conditions: in vivo, ip
[35] = Anti convulsant activity administered intra peritoneally to mouse for toxicity at 4 hr with dose of 300 mg/kg; 2/2= No of animals exhibiting toxicity /No of animals tested; assay type: organism-based; design: dose 300 mg/kg; conditions: in vivo, ip
[36] = system: Mus musculus; test: Anti convulsant activity administered intra peritoneally to mouse at maximal electroshock test at 4 hr after the drug administered with dose of 300 mg/kg; 1/1= No of animals protected /No of animals tested; assay type: functional

In the case of `CONC(=O)C1C(C)(C)C1(C)C`, the Ratio [1] is reported as 1.4 mg/kg, the Activity [2] is reported as 25% of the animals protected and the Toxicity [3] is reported as 1. For the same compound, the Toxicity [4] was 0, the Activity [5] was 0 and the “Anticonvulsant Activity” value [6] was 100% of the animals protected. It also gave an ED50 [7] of 74 mg/kg, an Activity [8] of 0 and an ED50 [9] of 108 mg/kg. The Ratio [10] was 3.1, the Activity [11] was 1 and the Activity [12] was 25% of the animals protected. For the same compound, the Activity [13] was 0, the Activity [14] was 1 and the Activity [15] was 9.5. For the same compound, the Activity [16] was 0, the Toxicity [17] was 4 and the Activity [18] was 1. The Toxicity [19] was 0, the Activity [20] was 2 and the TD50 [21] was 116 mg/kg. For the same compound, the Activity [22] was 25% of the animals protected, the Anticonvulsant [23] was 2.2 and the ED50 [24] was 35 mg/kg. The Activity [25] was 0, the Activity [26] was 25% of the animals protected and the Activity [27] was 0. The Toxicity [28] was 0, the ED50 [29] was 333 mg/kg and the Toxicity [30] was 0. For the same compound, the Activity [31] was 0.

`CC1(C)C(C(=O)N=C(N)N)C1(C)C` gave a Toxicity [4] of 0, an Activity [5] of 0 and an Activity [32] of 1. The Activity [8] was 0, the Activity [13] was 0 and the Activity [14] was 1. The Toxicity [17] was 4, the Toxicity [19] was 0 and the Toxicity [33] was 7. The Toxicity [34] was 4, the Toxicity [35] was 2 and the Activity [36] was 1. For the same compound, the Activity [25] was 0 and the Activity [27] was 0.
